TAAR1 ag: human TAAR1 agonism. Q96RJ0. CHO RD-HGA16 TAAR1, Fluo-8 calcium fluorescence; vehicle wells 0%, saturating PEA agonist 100%. activation, % at 3 µM. 360,000 tested, 0.99% active. AID 624467;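 active = activation above the mean activation of all test compounds in the run plus 3 SD, cut at about 38% in these data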
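System: CHO RD-HGA16 cells carrying human TAAR1 plus Gα16; Incubation: 17-24 h seeding, 75 min 37 °C dye, 30 min RT; Measured by: Fluo-8 fluorescence, 5 s baseline then 140 s kinetic read; Control set: DMSO and PEA EC100; Replication: single well for each compound.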
OX1R antag-1: blocks the human orexin 1 receptor | O43613 | OX1R-expressing cells, FRET antagonist read-out | inhibition, % at 6.6 µM | 330,000 tested, 1.8% active; in the data active = inhibition mostly above about 38%, no sharp cut-off; inactive = mostly below about 40%
Target sequence (O43613 whole entry, looked up): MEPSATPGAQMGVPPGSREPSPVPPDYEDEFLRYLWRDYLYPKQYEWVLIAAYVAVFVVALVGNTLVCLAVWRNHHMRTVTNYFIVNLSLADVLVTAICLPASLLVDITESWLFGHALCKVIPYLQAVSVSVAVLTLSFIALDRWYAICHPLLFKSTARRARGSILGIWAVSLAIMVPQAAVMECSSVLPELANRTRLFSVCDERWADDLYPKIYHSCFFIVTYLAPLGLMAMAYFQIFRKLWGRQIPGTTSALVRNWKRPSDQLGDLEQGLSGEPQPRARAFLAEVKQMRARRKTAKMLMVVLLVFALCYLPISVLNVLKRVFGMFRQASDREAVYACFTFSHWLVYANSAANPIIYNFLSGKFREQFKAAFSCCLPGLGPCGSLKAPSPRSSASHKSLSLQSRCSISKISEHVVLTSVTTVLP
CHO parental Ca: counter-screen: ATP calcium response change in parental CHO cells | parental CHO-K1, ATP-induced calcium, Fluo-8 fluorescence | inhibition, % at 5.6 µM | 330,000 tested, 0.63% active | AID 463079;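 active = inhibition above that plate's mean sample inhibition plus 3 SD, cut at about 26% in these data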
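Material – parental CHO cells · Reagent – ATP stimulus · Compound – single nominal dose of 5.6 µM per compound · Detection – Fluo-8 fluorescence · Read-out basis – percent inhibition of calcium signal · Controls – ATP-challenged DMSO wells low, unchallenged DMSO wells high · Repeats – no replicates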
OX1R antag-2: human HCRTR1 antagonism. O43613. CHO/OX1R cells, Fluo-8 calcium fluorescence, orexin A. inhibition, % at 5 µM. 330,000 tested, 0.43% active;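 active = inhibition above its plate's threshold, mean inhibition of all tested compounds on the plate plus 3 SD, cut at about 37% in these data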
TAAR1 antagonist: human TAAR1 antagonism. CHO RD-HGA16 TAAR1, Fluo-8 calcium fluorescence, antagonist. inhibition, % at 3 µM. 360,000 tested, 1.5% active. AID 624466;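 active = inhibition above a per-plate cutoff, the mean inhibition of test compounds on that plate plus 3 SD, cut at about 49% in these data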
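Test system: hTAAR1-expressing CHO RD-HGA16 cells, Gα16-coupled; Probe or stimulus: EC80 β-phenethylamine stimulus; Compound dosing: single nominal final test compound concentration of 3 µM; Timing: 140 s kinetic read after compound, 140 s after agonist; Signal: Fluo-8 calcium-sensitive fluorescence; Measure: % inhibition of agonist calcium response; Controls: DMSO and EC80 PEA controls.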
nonsel antag count: nonselective antagonism, TAAR1 counter-screen; 2,400 tested, 77% active; shares compounds with TAAR1 antagonist; AID 651780; inhibition, % at 3 µM; counterscreen cell line, calcium fluorescence, antagonist mode; in the data active = inhibition above about 22%;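 also: CHO-Ga16 host cells stimulated with ATP at an EC80 level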
TAAR1 antag conf: human TAAR1 antagonism, confirmed; inhibition, % at 3 µM; 2,400 tested, 40% active; shares compounds with TAAR1 antagonist; TAAR1-expressing cells, fluorescence antagonist read-out; in the data active = inhibition above about 49%;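 also: CHO-Ga16 host cells challenged with agonist PEA near its EC80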
Ga16 ag counter: nonselective Ga16 agonist in TAAR1 antagonist counter-screen. 2,400 tested, 18% active. activation, % at 3 µM. Ga16-expressing cells, calcium fluorescence, agonist counterscreen. shares compounds with TAAR1 antagonist; in the data active = activation above about 12%
TAAR1 ag counter: counter-screen for human TAAR1 antagonists: TAAR1 agonists; shares compounds with TAAR1 antagonist; hTAAR1 cell line, fluorescence activation, agonist mode; activation, % at 3 µM; 2,400 tested, 2% active; in the data active = activation above about 37%;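 also: CHO cells stably expressing TAAR1 with calcium dye readout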
Numbers stand for hits; i = inactive; nt = no result shown. An excerpt weighted towards active compounds, which were near 3.9% of everything screened.

SMILES	TAAR1 ag	OX1R antag-1	CHO parental Ca	OX1R antag-2	TAAR1 antagonist	nonsel antag count	TAAR1 antag conf	Ga16 ag counter	TAAR1 ag counter
COc1c(C)cc(C(O)c2ncc(-c3ccc4ccccc4c3)[nH]2)cc1C (stereo unspecified)	i	nt	nt	nt	i	nt	nt	nt	nt
Cn1c(-c2ccc3c(c2)OCO3)cnc1NCc1ccccc1	i	i	i	i	i	nt	nt	nt	nt
Cc1cccc(/C=C2\Sc3ccc(C(=O)N4CCC(C(N)=O)CC4)cc3N(C)C2=O)c1	i	i	i	i	60	i	i	i	i
O=C(Nc1ccc([N+](=O)[O-])cc1NC(=O)c1ccccc1)c1ccccc1	i	nt	nt	nt	57.2	32.1	i	i	i
Fc1ccc(-n2cc(-c3ccccc3)c3c(N4CCOCC4)ncnc32)cc1	i	i	i	i	67	i	i	i	i
CC1=C(C(=O)N2CCOCC2)CC(CC(=O)NC(c2ccccc2)c2ccccc2)C(=O)N1Cc1ccc(F)cc1 (stereo unspecified)	i	nt	nt	nt	i	nt	nt	nt	nt
CC(=NNc1cc(C)c2cc(C)ccc2n1)c1ccccn1	i	nt	nt	nt	i	nt	nt	nt	nt
COc1ccc(CN2C(=O)C(CC(=O)NC3CCCCC3)CC(C(=O)N(C(C)C)C(C)C)=C2C)cc1 (stereo unspecified)	i	nt	nt	nt	i	nt	nt	nt	nt
Cc1cccc(-c2cc(C(=O)Nc3c(C)n(C)n(-c4ccccc4)c3=O)c3ccccc3n2)c1	i	i	i	i	70	31	i	i	i
CC(C)(C)S(=O)N1C[C@@H]2CC(=O)C(c3ccccc3)=C2[C@H]1CCO (stereo partly specified)	i	nt	nt	nt	i	nt	nt	nt	nt
CCN(Cc1ccccc1)c1ccc(/C=N/NC(=S)NC(C)C)cc1	i	i	i	i	50	i	i	i	i
CC(=O)O[C@H]1CC[C@]2(C)C3CC[C@]4(C)[C@@H]([C@H](C)/C=C/[C@H](C)C(C)C)CC[C@H]4[C@@]34C=C[C@]2(C1)N(C(=O)c1ccccc1)O4 (stereo partly specified)	i	nt	nt	nt	i	nt	nt	nt	nt
COc1ccc(OCC(=O)Nc2ccc(S(=O)(=O)N3CCOCC3)cc2)cc1	i	i	i	i	i	nt	nt	nt	nt
COc1ccc(NC(=O)N2CCN(c3nc(-c4cccc(OC)c4)cs3)CC2)cc1	i	i	i	i	64.0	38.5	59.1	i	i
CC(C)(C)c1cc(C(=O)N/N=C/c2ccc(-c3ccccc3[N+](=O)[O-])o2)n[nH]1	i	i	i	i	63	27	53	i	i
Cc1c(NC(=O)c2cc(-c3ccc(F)cc3)nc3ccccc23)c(=O)n(-c2ccccc2)n1C	i	i	i	i	61	25	i	i	i
Cc1cc2c(c(=O)n1Cc1ccccn1)C(c1ccc3c(c1)OCO3)C(C#N)=C(N)O2 (stereo unspecified)	i	i	i	i	106.0	i	i	i	i
COC(=O)C[C@H]1C=C[C@H](NC(=O)Nc2ccccc2F)[C@@H](CO)O1	i	nt	nt	nt	i	nt	nt	nt	nt
Cc1ccc(NC(=O)CC2S/C(=N/c3nccs3)N(C)C2=O)cc1C (stereo unspecified)	i	i	i	i	55	31	50	i	i
C=C(C)COC(=O)C1CC2OC2CC1C(=O)OCC(=C)C (stereo unspecified)	i	nt	nt	nt	i	nt	nt	nt	nt
CC(=O)Oc1ccc(C(=O)Nc2cc(NC(=O)c3ccc(OC(C)=O)cc3)cc(C(=O)NC(C)(C)C)c2)cc1	i	i	i	i	67.0	32.3	i	i	i
Nc1cc(=O)[nH]c(SCC(=O)NCCC2=CCCCC2)n1	i	i	i	i	i	nt	nt	nt	nt
CCC(=O)N1Cc2cc(C(=O)Nc3nccs3)nc(-c3cccc(-c4ccccc4OC)c3)c2[C@@H]1CCO	i	nt	nt	nt	73.4	28.6	i	i	i
CCN(CC)S(=O)(=O)c1ccc(C(O)=C(C#N)c2nc3ccccc3n2C)cc1	i	nt	nt	nt	66	30	59	13	i
CCN1CCN(Cc2ccc(NC(=O)c3ccc(C)c(NC(=O)C(=O)c4c[nH]c5ccccc45)c3)cc2C(F)(F)F)CC1	i	i	i	i	78.5	45.8	i	i	i
SMILES	TAAR1 ag	OX1R antag-1	CHO parental Ca	OX1R antag-2	TAAR1 antagonist	nonsel antag count	TAAR1 antag conf	Ga16 ag counter	TAAR1 ag counter
C=CCC[C@H](Cc1ccc(F)cc1)C(=O)OC[C@H](Cc1c[nH]c2ccccc12)NC(=O)[C@H](CC=C)CC(=O)NCCO	i	i	i	i	73	26	i	i	i
Cc1ccc(C(=O)N/N=C\c2ccc(-c3ccc([N+](=O)[O-])cc3)o2)cn1	i	i	i	i	i	nt	nt	nt	nt
COCCNC(=O)C1(C)CCCN(C(=O)c2cc(C)oc2C)C1 (stereo unspecified)	i	nt	nt	nt	i	nt	nt	nt	nt
CC1(C(=O)NS(=O)(=O)c2ccc(Cl)cc2)CCN1C(=O)C1(c2ccc(Cl)cc2)CCC1 (stereo unspecified)	i	nt	nt	nt	i	nt	nt	nt	nt
Cc1nn(-c2ccccc2)c(C)c1NC(=O)COC(=O)CCCOc1ccccc1	i	i	i	i	56.5	i	i	i	i
O=C1C2C(c3ccccc3)(C(=O)N1c1ccc(Cl)cc1)C2(c1ccccc1)c1ccccc1 (stereo unspecified)	i	i	i	i	62.5	i	i	i	i
C[C@H]1CN(C(=O)OC(C)(C)C)CCN1c1ccc(Br)c(C#N)c1	i	nt	nt	nt	51.8	37.9	i	i	i
COc1ccc(C(=O)Nc2ccc(N3CCCC3)cc2)cc1	i	i	i	i	i	nt	nt	nt	nt
Cc1cc(CNC(=O)c2cc(-c3ccccc3)nc3ccccc23)nn1C	i	i	i	i	52	24	i	i	i
C/C(=N/NC(=O)c1nnn(-c2nonc2N)c1CSc1ccc(C)cc1)c1ccncc1	i	nt	nt	nt	i	nt	nt	nt	nt
Clc1ccc(Cc2ccc(Cl)nn2)c(Cl)c1	i	i	i	i	i	nt	nt	nt	nt
Cc1cc(/C=N/n2cnnc2)c(C)n1-c1ccc(Cl)cc1	i	i	i	i	i	nt	nt	nt	nt
O=C(N/N=C/c1ccc(OC(=O)c2ccccc2Br)cc1)c1ccccn1	i	i	i	i	52.0	29.9	i	i	i
Cc1cc(Br)ccc1NC(=O)CNC(=O)CNc1cccc([N+](=O)[O-])c1	i	i	i	i	i	nt	nt	nt	nt
COc1ccccc1CN(C)C(=O)c1cc(-c2cc(OC)c(OC)c(OC)c2)nc2ccccc12	i	i	i	i	61.2	35.3	53.5	i	i
CCN(CC(=O)Nc1c(C(=O)OC)[nH]c2ccc(Cl)cc12)c1ccc2c(c1)OCO2	i	i	i	i	60	27	i	i	i
COc1ccc(C2=NS(=O)(=O)N(C)C(C(=O)Nc3cc(C)ccc3O)=C2)cc1OC	i	i	i	i	70.1	39.6	51.4	i	i
CCNC(=S)N/N=C/c1cccc(OCc2c(F)cccc2Cl)c1	i	i	i	i	56.8	i	i	i	i
COc1ccc(NC(=O)c2cc3c(=O)n(C)c4ccccc4c3n2C)cc1Cl	i	i	i	i	i	nt	nt	nt	nt

Screening data (PubChem BioAssay)
